ChEMBL document CHEMBL3861950, “Design, synthesis and evaluation of novel 19F magnetic resonance sensitive protein tyrosine phosphatase inhibitors” (Medchemcomm, 2016)

How the values were obtained:
[1] = Inhibition of recombinant Mycobacterium tuberculosis PTPB using pNPP as substrate by spectrophotometric method
In short: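 Recombinant enzyme made in-house. Substrate pNPP in 50 mM 3,3-dimethylglutarate buffer, pH 7.0, with 1 mM EDTA and 150 mM NaCl, at 25 °C, screened in 96-well format. p-Nitrophenol product read at 405 nm. Non-enzymatic pNPP hydrolysis was corrected using a control without enzyme.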

[2] = molecular target: T1, Tyrosine-protein phosphatase non-receptor type 22 (Homo sapiens, UniProt Q9Y2R2); experiment: Inhibition of recombinant LYP (unknown origin) using pNPP as substrate by spectrophotometric method
T1 sequence (Q9Y2R2 whole entry): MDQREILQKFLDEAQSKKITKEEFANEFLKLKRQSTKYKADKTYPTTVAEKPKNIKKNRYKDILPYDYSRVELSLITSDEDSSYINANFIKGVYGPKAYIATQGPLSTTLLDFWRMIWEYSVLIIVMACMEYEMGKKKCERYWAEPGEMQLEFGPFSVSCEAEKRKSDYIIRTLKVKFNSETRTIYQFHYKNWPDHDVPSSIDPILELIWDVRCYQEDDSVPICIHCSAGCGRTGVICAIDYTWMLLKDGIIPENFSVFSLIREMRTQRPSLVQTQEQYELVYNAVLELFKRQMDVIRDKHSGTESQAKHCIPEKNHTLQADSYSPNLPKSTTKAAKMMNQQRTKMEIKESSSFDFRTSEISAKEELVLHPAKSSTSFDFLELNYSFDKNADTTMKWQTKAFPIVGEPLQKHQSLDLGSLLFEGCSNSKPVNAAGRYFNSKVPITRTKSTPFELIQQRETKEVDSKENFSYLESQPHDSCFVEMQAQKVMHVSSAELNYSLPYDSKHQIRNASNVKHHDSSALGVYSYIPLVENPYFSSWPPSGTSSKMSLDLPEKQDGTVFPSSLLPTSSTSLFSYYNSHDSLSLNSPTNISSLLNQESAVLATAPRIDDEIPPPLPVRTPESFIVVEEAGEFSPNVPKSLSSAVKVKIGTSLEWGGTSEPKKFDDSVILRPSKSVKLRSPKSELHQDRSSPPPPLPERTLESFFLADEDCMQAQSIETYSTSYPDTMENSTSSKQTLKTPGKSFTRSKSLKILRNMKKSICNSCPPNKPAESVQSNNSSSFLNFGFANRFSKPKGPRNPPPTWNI
In short: (§1)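 Recombinant PTP prepared in-house, assayed with pNPP substrate in 50 mM 3,3-dimethylglutarate buffer pH 7.0 containing 1 mM EDTA and 150 mM NaCl at 25 °C, in 96-well format. p-Nitrophenol product was quantified by absorbance at 405 nm. Non-enzymatic pNPP hydrolysis was corrected using a no-enzyme control.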

[3] = molecular target: T2, Tyrosine-protein phosphatase non-receptor type 1 (Homo sapiens, UniProt P18031); experiment: Inhibition of recombinant PTP1B (unknown origin) using pNPP as substrate by spectrophotometric method; in short: as §1
T2 sequence (P18031 whole entry): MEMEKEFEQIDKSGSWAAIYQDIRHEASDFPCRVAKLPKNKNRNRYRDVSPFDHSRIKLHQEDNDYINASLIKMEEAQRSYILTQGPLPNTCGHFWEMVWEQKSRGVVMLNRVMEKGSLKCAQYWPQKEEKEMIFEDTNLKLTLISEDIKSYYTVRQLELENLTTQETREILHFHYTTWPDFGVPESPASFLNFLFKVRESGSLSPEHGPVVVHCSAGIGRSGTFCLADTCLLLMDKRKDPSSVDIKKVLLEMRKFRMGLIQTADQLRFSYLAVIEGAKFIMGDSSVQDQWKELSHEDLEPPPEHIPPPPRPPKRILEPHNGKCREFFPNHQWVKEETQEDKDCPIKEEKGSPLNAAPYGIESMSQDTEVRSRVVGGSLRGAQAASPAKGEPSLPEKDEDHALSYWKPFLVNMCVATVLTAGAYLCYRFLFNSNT

[4] = molecular target: Tyrosine-protein phosphatase non-receptor type 13 (Homo sapiens, UniProt Q12923); experiment: Inhibition of recombinant FAP1 (unknown origin) using pNPP as substrate by spectrophotometric method; in short: as §1
Tyrosine-protein phosphatase non-receptor type 13, sequence (Q12923 whole entry): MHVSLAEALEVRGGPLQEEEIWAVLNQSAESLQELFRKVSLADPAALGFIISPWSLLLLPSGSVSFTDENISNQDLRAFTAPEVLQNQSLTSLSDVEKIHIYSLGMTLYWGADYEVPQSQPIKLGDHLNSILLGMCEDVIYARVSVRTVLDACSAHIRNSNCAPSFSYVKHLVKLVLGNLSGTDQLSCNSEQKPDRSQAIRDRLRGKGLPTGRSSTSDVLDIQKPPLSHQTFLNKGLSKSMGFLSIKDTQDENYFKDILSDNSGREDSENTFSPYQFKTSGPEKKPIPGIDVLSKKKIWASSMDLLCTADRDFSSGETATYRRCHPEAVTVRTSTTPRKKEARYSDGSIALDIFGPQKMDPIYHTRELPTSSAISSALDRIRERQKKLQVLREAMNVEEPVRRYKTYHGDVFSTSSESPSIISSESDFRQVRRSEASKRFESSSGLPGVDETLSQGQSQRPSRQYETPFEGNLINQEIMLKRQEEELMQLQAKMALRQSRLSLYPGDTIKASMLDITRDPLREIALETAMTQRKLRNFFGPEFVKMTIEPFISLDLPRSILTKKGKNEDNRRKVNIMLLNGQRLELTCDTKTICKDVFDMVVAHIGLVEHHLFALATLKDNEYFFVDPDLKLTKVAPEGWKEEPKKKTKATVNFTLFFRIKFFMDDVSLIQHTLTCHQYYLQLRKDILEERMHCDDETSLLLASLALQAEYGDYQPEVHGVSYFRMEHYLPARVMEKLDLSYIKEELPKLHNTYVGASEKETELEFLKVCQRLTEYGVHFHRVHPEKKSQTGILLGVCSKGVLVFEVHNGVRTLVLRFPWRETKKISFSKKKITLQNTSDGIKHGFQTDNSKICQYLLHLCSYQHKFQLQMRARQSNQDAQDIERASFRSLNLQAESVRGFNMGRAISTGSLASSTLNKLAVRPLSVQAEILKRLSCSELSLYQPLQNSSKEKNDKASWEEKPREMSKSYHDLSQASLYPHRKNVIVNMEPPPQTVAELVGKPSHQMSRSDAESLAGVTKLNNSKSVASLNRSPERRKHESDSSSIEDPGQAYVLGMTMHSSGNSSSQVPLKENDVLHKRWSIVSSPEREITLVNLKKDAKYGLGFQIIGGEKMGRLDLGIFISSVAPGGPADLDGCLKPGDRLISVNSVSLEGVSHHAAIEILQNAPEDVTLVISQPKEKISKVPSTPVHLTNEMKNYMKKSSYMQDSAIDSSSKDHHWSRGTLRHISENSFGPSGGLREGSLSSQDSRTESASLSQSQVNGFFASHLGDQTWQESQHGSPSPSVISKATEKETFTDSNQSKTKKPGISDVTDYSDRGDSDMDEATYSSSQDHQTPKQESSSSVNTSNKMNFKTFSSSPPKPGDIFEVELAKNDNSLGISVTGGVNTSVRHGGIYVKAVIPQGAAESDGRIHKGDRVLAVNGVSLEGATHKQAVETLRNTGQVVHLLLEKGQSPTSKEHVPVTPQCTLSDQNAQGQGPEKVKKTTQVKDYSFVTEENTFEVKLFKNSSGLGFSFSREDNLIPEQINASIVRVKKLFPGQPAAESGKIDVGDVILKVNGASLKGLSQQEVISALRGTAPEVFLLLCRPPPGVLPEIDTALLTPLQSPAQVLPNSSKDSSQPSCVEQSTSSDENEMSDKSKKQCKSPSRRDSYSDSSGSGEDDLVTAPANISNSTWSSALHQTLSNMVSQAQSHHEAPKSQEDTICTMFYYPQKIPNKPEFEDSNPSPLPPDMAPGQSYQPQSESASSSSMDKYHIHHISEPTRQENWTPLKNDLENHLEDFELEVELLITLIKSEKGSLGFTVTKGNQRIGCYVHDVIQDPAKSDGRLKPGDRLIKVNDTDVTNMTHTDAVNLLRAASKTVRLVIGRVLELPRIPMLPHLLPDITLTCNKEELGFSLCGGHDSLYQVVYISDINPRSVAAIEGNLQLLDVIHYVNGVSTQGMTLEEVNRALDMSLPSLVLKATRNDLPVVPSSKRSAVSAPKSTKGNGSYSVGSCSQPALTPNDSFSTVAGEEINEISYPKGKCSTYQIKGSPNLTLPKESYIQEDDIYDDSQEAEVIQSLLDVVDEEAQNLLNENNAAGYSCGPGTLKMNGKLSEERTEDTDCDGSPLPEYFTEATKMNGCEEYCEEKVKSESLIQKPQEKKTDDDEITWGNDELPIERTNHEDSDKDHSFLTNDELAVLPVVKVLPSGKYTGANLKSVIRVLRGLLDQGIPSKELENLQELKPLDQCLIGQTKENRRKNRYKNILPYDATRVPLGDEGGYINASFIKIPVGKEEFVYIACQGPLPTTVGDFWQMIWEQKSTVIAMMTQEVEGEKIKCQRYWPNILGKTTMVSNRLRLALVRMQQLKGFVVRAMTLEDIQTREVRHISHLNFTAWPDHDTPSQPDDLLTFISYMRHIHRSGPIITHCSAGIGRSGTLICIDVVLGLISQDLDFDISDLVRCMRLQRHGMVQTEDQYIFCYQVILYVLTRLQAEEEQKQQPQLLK

[5] = molecular target: T3, Tyrosine-protein phosphatase non-receptor type 11 (Homo sapiens, UniProt Q06124); experiment: Inhibition of recombinant SHP2 (unknown origin) using pNPP as substrate by spectrophotometric method; in short: as §1
T3 sequence (Q06124 whole entry): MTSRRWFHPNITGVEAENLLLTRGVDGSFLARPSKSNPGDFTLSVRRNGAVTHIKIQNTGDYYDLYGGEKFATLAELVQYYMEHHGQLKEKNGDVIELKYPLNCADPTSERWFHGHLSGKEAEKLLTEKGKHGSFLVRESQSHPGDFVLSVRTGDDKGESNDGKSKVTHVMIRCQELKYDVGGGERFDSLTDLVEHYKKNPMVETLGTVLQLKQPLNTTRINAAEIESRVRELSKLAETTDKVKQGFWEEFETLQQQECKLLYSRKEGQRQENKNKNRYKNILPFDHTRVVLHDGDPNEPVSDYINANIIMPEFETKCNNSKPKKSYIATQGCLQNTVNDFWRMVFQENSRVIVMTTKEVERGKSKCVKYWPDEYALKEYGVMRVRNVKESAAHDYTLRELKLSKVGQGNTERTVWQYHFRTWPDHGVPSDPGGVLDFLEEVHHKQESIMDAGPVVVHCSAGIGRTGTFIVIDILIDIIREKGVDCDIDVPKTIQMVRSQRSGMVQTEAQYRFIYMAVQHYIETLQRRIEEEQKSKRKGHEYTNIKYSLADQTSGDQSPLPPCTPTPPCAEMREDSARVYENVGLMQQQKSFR

[6] = molecular target: T4, Receptor-type tyrosine-protein phosphatase C (Homo sapiens, UniProt P08575); experiment: Inhibition of recombinant CD45 (unknown origin) using pNPP as substrate by spectrophotometric method; in short: as §1
T4 sequence (P08575 whole entry): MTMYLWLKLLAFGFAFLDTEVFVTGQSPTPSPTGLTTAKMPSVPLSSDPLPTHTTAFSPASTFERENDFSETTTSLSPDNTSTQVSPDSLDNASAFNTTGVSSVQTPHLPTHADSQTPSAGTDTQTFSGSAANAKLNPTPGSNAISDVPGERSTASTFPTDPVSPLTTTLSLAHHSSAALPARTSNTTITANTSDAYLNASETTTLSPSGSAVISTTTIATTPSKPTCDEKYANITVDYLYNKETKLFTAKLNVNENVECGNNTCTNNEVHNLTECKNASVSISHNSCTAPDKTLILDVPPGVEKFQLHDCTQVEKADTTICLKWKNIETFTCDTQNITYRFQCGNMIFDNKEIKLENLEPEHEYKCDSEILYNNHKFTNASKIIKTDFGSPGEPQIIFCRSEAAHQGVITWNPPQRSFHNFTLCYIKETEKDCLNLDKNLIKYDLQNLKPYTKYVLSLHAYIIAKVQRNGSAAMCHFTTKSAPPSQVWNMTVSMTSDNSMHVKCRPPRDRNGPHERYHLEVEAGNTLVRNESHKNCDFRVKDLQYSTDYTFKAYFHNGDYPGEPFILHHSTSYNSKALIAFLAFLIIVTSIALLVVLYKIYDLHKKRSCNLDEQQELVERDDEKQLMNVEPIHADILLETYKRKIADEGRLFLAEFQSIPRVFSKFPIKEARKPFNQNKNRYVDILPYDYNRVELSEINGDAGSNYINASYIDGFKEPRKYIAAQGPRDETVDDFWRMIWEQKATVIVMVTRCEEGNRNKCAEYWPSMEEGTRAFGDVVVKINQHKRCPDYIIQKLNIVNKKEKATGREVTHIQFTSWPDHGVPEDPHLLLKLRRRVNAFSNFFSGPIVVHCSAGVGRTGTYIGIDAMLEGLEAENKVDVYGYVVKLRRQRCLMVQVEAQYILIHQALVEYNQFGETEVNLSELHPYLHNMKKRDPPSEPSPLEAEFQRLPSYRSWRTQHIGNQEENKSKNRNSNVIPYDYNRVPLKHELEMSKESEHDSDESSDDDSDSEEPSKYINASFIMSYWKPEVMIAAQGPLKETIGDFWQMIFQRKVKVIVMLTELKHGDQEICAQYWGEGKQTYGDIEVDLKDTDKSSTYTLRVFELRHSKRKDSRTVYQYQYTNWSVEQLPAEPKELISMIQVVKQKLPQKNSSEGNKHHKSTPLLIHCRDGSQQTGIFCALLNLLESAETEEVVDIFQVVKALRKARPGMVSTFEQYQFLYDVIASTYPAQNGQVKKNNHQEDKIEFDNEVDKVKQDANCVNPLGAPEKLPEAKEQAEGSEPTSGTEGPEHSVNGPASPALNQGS

Row | Compound | IC50 [1] [µM] | IC50 [2] [µM] | IC50 [3] [µM] | IC50 [4] [µM] | IC50 [5] [µM] | IC50 [6] [µM]
1 | O=C(COc1ccc2cc(C(O)(C(F)(F)F)C(F)(F)F)c(O)cc2c1)NCCc1ccc(Cl)cc1Cl | 5.1 | 6.9 | 12.6 | 4.3 | 6.7 | 5.2
2 | O=C(COc1ccc2cc(C(O)(C(F)(F)F)C(F)(F)F)c(O)cc2c1)Nc1ccc(-c2ccccc2)cc1 | 4.8 | > 20 | > 20 | 2.8 | 3.5 | 3.4
3 | CCCNC(=O)COc1ccc2cc(C(O)(C(F)(F)F)C(F)(F)F)c(O)cc2c1 | > 20 | > 20 | > 20 | > 20 | > 20 | > 20
4 | O=C(COc1ccc2cc(C(O)(C(F)(F)F)C(F)(F)F)c(O)cc2c1)N1c2ccccc2Sc2ccccc21 | 2.9 | 3.4 | 6.6 | 2.2 | 3.2 | 2.8
